These results are taken from ChEMBL document CHEMBL2010680, “Short cyclic peptides derived from the C-terminal sequence of α1-antitrypsin exhibit significant anti-HIV-1 activity” (Bioorg Med Chem Lett, 2012).

Peptide text beside a SMILES is read from it.

The test system of data set [1] is Human immunodeficiency virus 1. Description: Antiviral activity against Human immunodeficiency virus 1 3B infected in human MT2 cells assessed as inhibition of viral replication after 4 days by ELISA. It counts as functional, organism-based. The settings on record: MT2, 96 h. In outline:
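Read-out is HIV-1 gag p24 antigen in culture supernatants, measured by ELISA and collected on the fourth day post-infection.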

Data set [2] is described as follows: Inhibition of Human immunodeficiency virus 1 3B envelope glycoprotein-mediated cell-cell fusion of infected H9 cells to human MT2 cells measured 2 hrs after wash out by fluorescence analysis. The settings on record: MT2, 2 h. It counts as cell-based. In outline: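 Fluorescence-labeled H9/HIV-1 IIIB cells were washed, then mixed with MT-2 cells at 1:5 for 2 h at 37 °C, without or with peptide at graded concentrations. Fused cells were counted by fluorescence microscopy, percent inhibition of fusion was calculated, and IC50 was derived from the dose-response.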

Data set [3] in a line: Cytotoxicity against human MT2 cells after 4 days by XTT assay. It counts as cell-based. A digest of the protocol: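 Peptide at graded concentrations was added to an equal volume of MT-2 cells (5 × 10^5/ml) and incubated 4 days at 37 °C. XTT (1 mg/ml) was added, and 4 h later soluble formazan was read at 450 nm with a 650 nm reference. CC50 was calculated from the dose-response.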

For data set [4], the system named is Human immunodeficiency virus 1. Briefly: Antiviral activity against Human immunodeficiency virus type 1 SF162 pseudovirus expressing envelope glycoprotein 160 infected in human U87 cells after 48 hrs by luminometric analysis. The format is functional, cell-based, U-87MG ATCC. The settings on record: Human immunodeficiency virus 1, SF162 ISOLATE, U-87 MG. In outline: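 U87-CCR5 cells were seeded overnight. Pseudovirus (1 ng p24/well) was preincubated with peptide at the indicated concentration for 30 min at 37 °C, then added to the cells for 48 h. Cells were washed with PBS and lysed, and luciferase activity was measured by luminometer. Each peptide was tested in triplicate; data are mean ± SD.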

In the case of H-KPFVFLM-OH, the IC50 in data set [1] is over 100 µM.

`CSCC[C@@H]1NC(=O)[C@H](CC(C)C)NC(=O)[C@H](Cc2ccccc2)NC(=O)[C@H](C(C)C)NC(=O)[C@H](CCC(=O)O)NC(=O)[C@@H]2CCCN2C(=O)[C@H](CS)NC1=O` (cyclo(CPEVFLM)): the IC50 in data set [2] was over 200 µM; in data set [1], over 100 µM. The compound further displayed a CC50 at 96 h in data set [3] of over 200 µM.

As for H-EFVFLM-OH, the IC50 in data set [1] is over 100 µM.

As for H-FVFLM-OH, the IC50 in data set [1] was over 100 µM.

For the compound `CSCC[C@@H]1NC(=O)[C@H](CC(C)C)NC(=O)[C@H](Cc2ccccc2)NC(=O)[C@H](C(C)C)NC(=O)[C@H](Cc2ccccc2)NC(=O)[C@@H]2CCCN2C(=O)[C@H](CS)NC1=O` (cyclo(CPFVFLM)), the IC50 is 67.2 µM in data set [2], 8.96 µM in data set [1] and 5.95 µM in data set [4]. Besides, in data set [3], the CC50 at 96 h was over 200 µM.

On to H-PFVFLE-OH, for which the values for the IC50 in data set [2] and in data set [1] were over 200 µM and over 100 µM, respectively.

In the case of H-PFVFLM-OH, the concentration for half-maximal inhibition (IC50) was over 200 µM in data set [2] and over 100 µM in data set [1].

In the case of H-NKPFVFLM-OH, in data set [1], the IC50 was over 100 µM.

Turning to `CC(C)C[C@@H]1NC(=O)[C@H](Cc2ccccc2)NC(=O)[C@H](C(C)C)NC(=O)[C@H](Cc2ccccc2)NC(=O)[C@@H]2CCCN2C(=O)[C@H](CS)NC(=O)[C@H](CCC(=O)O)NC1=O` (cyclo(CPFVFLE)), the figures for the IC50 in data set [2] and in data set [1] were 116 µM and 55.8 µM, respectively. This compound also gave a CC50 at 96 h in data set [3] of over 200 µM.

Turning to H-PEVFLM-OH, the IC50 in data set [2] was over 200 µM; in data set [1] it was over 100 µM.

Turning to H-PFVFLR-OH, the IC50 is over 200 µM in data set [2] and over 100 µM in data set [1].

For the compound H-PFVYLI-OH, in data set [1], the half-inhibitory concentration (IC50) was over 100 µM.

On to `CC(C)C[C@@H]1NC(=O)[C@H](Cc2ccccc2)NC(=O)[C@H](C(C)C)NC(=O)[C@H](Cc2ccccc2)NC(=O)[C@@H]2CCCN2C(=O)[C@H](CS)NC(=O)[C@H](CCCNC(=N)N)NC1=O` (cyclo(CPFVFLR)), for which the IC50 in data set [2] was 74 µM; in data set [1] it was 74.1 µM. The compound further gave a CC50 at 96 h in data set [3] of over 200 µM.
